Data as given in paper PMC2834294 (Chemistry & biology, 2010).

Assays:
Assay type in all cases: cell-based
[1] = biological target: T1, TRPML3 coexpressed with dynamin (Homo sapiens, UniProt Q8TDD5); assay: Calcium imaging, HEK293 cells coexpressing wild type dynamin with TRPML3; details: compared to control experiments
T1 sequence (Q8TDD5 1-553): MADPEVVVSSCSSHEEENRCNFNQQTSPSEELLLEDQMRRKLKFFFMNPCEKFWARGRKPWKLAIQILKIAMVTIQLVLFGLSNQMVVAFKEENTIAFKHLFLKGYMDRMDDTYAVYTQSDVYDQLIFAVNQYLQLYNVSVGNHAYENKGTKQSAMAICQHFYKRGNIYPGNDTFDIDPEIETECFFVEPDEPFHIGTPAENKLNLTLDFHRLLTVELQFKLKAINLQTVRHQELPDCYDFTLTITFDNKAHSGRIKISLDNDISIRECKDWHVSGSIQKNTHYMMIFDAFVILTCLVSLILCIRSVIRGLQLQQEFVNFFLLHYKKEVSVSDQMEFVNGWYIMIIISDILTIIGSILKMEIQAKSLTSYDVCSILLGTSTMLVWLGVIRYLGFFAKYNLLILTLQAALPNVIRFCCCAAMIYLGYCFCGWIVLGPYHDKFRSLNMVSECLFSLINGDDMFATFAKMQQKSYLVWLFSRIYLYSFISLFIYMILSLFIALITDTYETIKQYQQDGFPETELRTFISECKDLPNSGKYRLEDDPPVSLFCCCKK
How it was run: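 HEK293 cells were transiently cotransfected (Genejammer) with wild-type dynamin and TRPML3 and imaged 24 h later. Cells on glass coverslips were loaded with 4 µM fura-2-AM in bath solution (mM: 138 NaCl, 6 KCl, 2 MgCl2, 2 CaCl2, 10 HEPES, 5.5 D-glucose; pH 7.4). Responses to activators were compared with control transfections.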

TRPML2 = biological target: T2, TRPML2 (Homo sapiens, UniProt Q8IZK6); assay: Fura-2 calcium imaging, HEK293 cells expressing TRPML2; details: 10 µM
T2 sequence (Q8IZK6 1-566): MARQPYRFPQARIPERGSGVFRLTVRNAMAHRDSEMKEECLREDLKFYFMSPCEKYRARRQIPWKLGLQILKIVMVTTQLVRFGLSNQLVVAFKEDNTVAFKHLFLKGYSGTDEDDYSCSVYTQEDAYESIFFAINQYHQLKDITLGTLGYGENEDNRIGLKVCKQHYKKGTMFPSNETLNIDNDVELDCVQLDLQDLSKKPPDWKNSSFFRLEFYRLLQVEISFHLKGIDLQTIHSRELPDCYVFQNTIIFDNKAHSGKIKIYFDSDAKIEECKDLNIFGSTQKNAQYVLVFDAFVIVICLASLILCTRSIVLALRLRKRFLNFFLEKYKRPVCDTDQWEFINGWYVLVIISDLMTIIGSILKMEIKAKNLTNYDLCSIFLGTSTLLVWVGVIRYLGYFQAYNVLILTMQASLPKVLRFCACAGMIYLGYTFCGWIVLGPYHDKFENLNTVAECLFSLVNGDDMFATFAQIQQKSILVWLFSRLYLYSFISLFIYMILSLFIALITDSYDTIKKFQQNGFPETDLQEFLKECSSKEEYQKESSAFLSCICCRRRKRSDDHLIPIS
How it was run: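 HEK293 cells were transiently transfected (Genejammer) with the human channel construct or YFP control and measured 24 h later. Cells on glass coverslips were loaded with 4 µM fura-2-AM in bath solution (mM: 138 NaCl, 6 KCl, 2 MgCl2, 2 CaCl2, 10 HEPES, 5.5 D-glucose; pH 7.4). Compounds were applied at 10 µM and the F340/F380 ratio recorded. Values are mean ± SEM, n≥3.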

TRPML3 = biological target: T3, TRPML3 (Homo sapiens, UniProt Q8TDD5); assay: Whole-cell patch-clamp with intracellular application
T3 sequence (Q8TDD5 1-553): T1 sequence (Q8TDD5 1-553)

SMILES: Cc1cc(C)c(C2=NOC3C4CCC(C4)C23)c(C)c1 (stereo not shown) [SN-2, 5-mesityl-3-oxa-4-azatricyclo[5.2.1.0∼2,6∼]dec-4-ene]
- response when wild type dynamin coexpressed with TRPML3 in HEK293 cells [1]: reduction in response
- response in HEK293 cells expressing TRPML2 (TRPML2): did not show any activity
- cell membrane permeability (TRPML3; inferred from intracellular infusion experiment): not cell permeant
- response to intracellular application (infusion) (TRPML3; whole-cell, −80 mV): did not elicit a response when infused into the cells
